From ChEMBL document CHEMBL3272181, “Design of substrate-site-directed irreversible inhibitors of adenosine 5'-phosphate aminohydrolase. Effect of substrate substituents on affinity for the substrate site” (J Med Chem, 1976)
Each block holds one compound with its values, some of them ahead of it.

Key:
[1] = Linear competitive inhibition of rabbit muscle AMP aminohydrolase using AMP as substrate at 14 to 28 uM by Lineweaver-Burk plot analysis; format: tissue-based, Oryctolagus cuniculus, Muscle tissue
Outline: (§1)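 Rabbit-muscle AMP aminohydrolase (Grade IV), diluted into 1 M KCl before use. Assayed at 22° in 0.01 M citrate buffer pH 6.5 with 25 mM KCl, following the fall in absorbance at 265 nm (Δε 8400, except 8-bromo-AMP). Initial velocities were linear and proportional to enzyme. At least four substrate and two inhibitor levels were used; parameters came from Lineweaver-Burk plots.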

[2] = Retardation factor, Rf of the compound in 5:2:3 1-butanol-acetic acid-water by paper chromatographic analysis; format: physicochemical; settings: buffer
[3] = Retardation factor, Rf of the compound in 1:1 2-propanol-0.25 M triethylammonium bicarbonate by paper chromatographic analysis; format: physicochemical
Oryctolagus cuniculus [4] = species: Oryctolagus cuniculus; experiment: Activity at rabbit muscle AMP aminohydrolase after 24 hrs by Lineweaver-Burk plot analysis relative to AMP; format: tissue-based; settings: Muscle tissue
[5] = Linear competitive inhibition of rabbit muscle AMP aminohydrolase using AMP as substrate at 27 to 54 uM by Lineweaver-Burk plot analysis; format: tissue-based, Oryctolagus cuniculus, Muscle tissue; outline: as §1
[6] = Retardation factor, Rf of the compound in 4:1:5 1-butanol-acetic acid-water by paper chromatographic analysis; format: physicochemical; settings: buffer
[7] = Retardation factor, Rf of the compound in 7:3 95% ethanol-1M ammonium acetate at pH 7.5 by paper chromatographic analysis; format: physicochemical
[8] = Retardation factor, Rf of the compound in 7:3 1-propanol-water by paper chromatographic analysis; format: physicochemical; settings: buffer
[9] = Linear competitive inhibition of rabbit muscle AMP aminohydrolase using AMP as substrate at 11 to 22 uM by Lineweaver-Burk plot analysis; format: tissue-based, Oryctolagus cuniculus, Muscle tissue; outline: as §1
Oryctolagus cuniculus [10] = species: Oryctolagus cuniculus; experiment: Activity at rabbit muscle AMP aminohydrolase after 48 hrs by Lineweaver-Burk plot analysis relative to AMP; format: tissue-based; settings: Muscle tissue
[11] = Non-linear competitive inhibition of rabbit muscle AMP aminohydrolase using AMP as substrate at 23 uM by Lineweaver-Burk plot analysis; format: tissue-based, Oryctolagus cuniculus, Muscle tissue; outline: as §1
[12] = Non-linear competitive inhibition of rabbit muscle AMP aminohydrolase using AMP as substrate at 46 uM by Lineweaver-Burk plot analysis; format: tissue-based, Oryctolagus cuniculus, Muscle tissue; outline: as §1
Oryctolagus cuniculus [13] = species: Oryctolagus cuniculus; experiment: Activity at rabbit muscle AMP aminohydrolase by Lineweaver-Burk plot analysis; format: tissue-based; settings: Muscle tissue; outline: as §1
[14] = Linear competitive inhibition of rabbit muscle AMP aminohydrolase using AMP as substrate at 64 to 128 uM by Lineweaver-Burk plot analysis; format: tissue-based, Oryctolagus cuniculus, Muscle tissue; outline: as §1
[15] = Stability of the compound in Tris buffer at pH 8.5 at 22 degC; format: physicochemical
[16] = Linear competitive inhibition of rabbit muscle AMP aminohydrolase using AMP as substrate at 12 to 24 uM by Lineweaver-Burk plot analysis; format: tissue-based, Oryctolagus cuniculus, Muscle tissue; outline: as §1
[17] = Linear competitive inhibition of rabbit muscle AMP aminohydrolase using AMP as substrate at 26 to 52 uM by Lineweaver-Burk plot analysis; format: tissue-based, Oryctolagus cuniculus, Muscle tissue; outline: as §1
[18] = Stability of the compound assessed as pancreatic protease type 1 (unknown origin)-mediated amide linkage cleavage at pH 7.6 after 24 hrs by paper electrophoretic analysis; format: ADME; settings: buffer, pH 7.6, 24 h
Outline: (§2)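 Compounds were incubated at 37° for 24 h in 0.05 M Tris pH 7.6 (2 ml) with one of: acylase 20 mg; pancreatic protease I 20 mg; fungal II 20 mg; papaya III 10 mg; bacterial IV 200 mg; VI 30 mg; VII 30 or 15 mg; X 5 mg; or hog-intestine peptidase 20 mg. Amide cleavage was checked by paper electrophoresis (pH 7.6, 4 kV, 30 min).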

[19] = Stability of the compound assessed as fungal protease type 2-mediated amide linkage cleavage at pH 7.6 after 24 hrs by paper electrophoretic analysis; format: ADME; settings: fungi, buffer, pH 7.6, 24 h; outline: as §2
[20] = Stability of the compound assessed as papaya protease type 3-mediated amide linkage cleavage at pH 7.6 after 24 hrs by paper electrophoretic analysis; format: ADME; settings: carica papaya, buffer, pH 7.6, 24 h; outline: as §2
[21] = Stability of the compound assessed as bacterial protease type 4-mediated amide linkage cleavage at pH 7.6 after 24 hrs by paper electrophoretic analysis; format: ADME; settings: bacteria, buffer, pH 7.6, 24 h; outline: as §2
[22] = Stability of the compound assessed as bacterial protease type 6-mediated amide linkage cleavage at pH 7.6 after 24 hrs by paper electrophoretic analysis; format: ADME; settings: bacteria, buffer, pH 7.6, 24 h; outline: as §2
[23] = Stability of the compound assessed as bacterial protease type 7-mediated amide linkage cleavage at pH 7.6 after 24 hrs by paper electrophoretic analysis; format: ADME; settings: bacteria, buffer, pH 7.6, 24 h; outline: as §2
[24] = Stability of the compound assessed as bacterial protease type 8-mediated amide linkage cleavage at pH 7.6 after 24 hrs by paper electrophoretic analysis; format: ADME; settings: bacteria, buffer, pH 7.6, 24 h
[25] = Stability of the compound assessed as bacterial protease type 10-mediated amide linkage cleavage at pH 7.6 after 24 hrs by paper electrophoretic analysis; format: ADME; settings: bacteria, buffer, pH 7.6, 24 h; outline: as §2
[26] = Stability of the compound assessed as acylase (unknown origin)-mediated amide linkage cleavage at pH 7.6 after 24 hrs by paper electrophoretic analysis; format: ADME; settings: buffer, pH 7.6, 24 h; outline: as §2
[27] = Stability of the compound assessed as hog intestinal peptidase-mediated amide linkage cleavage at pH 7.6 after 24 hrs by paper electrophoretic analysis; format: ADME, Sus scrofa; settings: pig, isolated protein, pH 7.6, 24 h; outline: as §2
[28] = Linear noncompetitive inhibition of rabbit muscle AMP aminohydrolase using AMP as substrate at 19 to 38 uM by Lineweaver-Burk plot analysis; format: tissue-based, Oryctolagus cuniculus, Muscle tissue; outline: as §1
[29] = Linear competitive inhibition of rabbit muscle AMP aminohydrolase using AMP as substrate at 49 to 99 uM by Lineweaver-Burk plot analysis; format: tissue-based, Oryctolagus cuniculus, Muscle tissue; outline: as §1
[30] = Retardation factor, Rf of the compound in 7:1:2 2-propanol-concentrated ammonia-water by paper chromatographic analysis; format: physicochemical; settings: buffer
[31] = Linear competitive inhibition of rabbit muscle AMP aminohydrolase using AMP as substrate at 49 to 148 uM by Lineweaver-Burk plot analysis; format: tissue-based, Oryctolagus cuniculus, Muscle tissue; outline: as §1
[32] = Linear competitive inhibition of rabbit muscle AMP aminohydrolase using AMP as substrate at 11 to 23 uM by Lineweaver-Burk plot analysis; format: tissue-based, Oryctolagus cuniculus, Muscle tissue; outline: as §1
[33] = Linear competitive inhibition of rabbit muscle AMP aminohydrolase using AMP as substrate at 21 to 42 uM by Lineweaver-Burk plot analysis; format: tissue-based, Oryctolagus cuniculus, Muscle tissue; outline: as §1

Rf [2]: 0.33
Rf [3]: 0.75
Activity (Oryctolagus cuniculus [4]): 0%
Ki [5]: 19 µM
SMILES: COC(=O)NCC(C[C@H]1O[C@@H](n2cnc3c(N)ncnc32)[C@H](O)[C@@H]1O)P(=O)(O)O (stereo partly drawn)

Activity (Oryctolagus cuniculus [10]): > 0%
Ki [11]: 47 µM
Ki [12]: 30 µM
SMILES: CC(=O)NC[C@@H](OP(=O)(O)O)[C@H]1O[C@@H](n2cnc3c(N)ncnc32)[C@H](O)[C@@H]1O

Activity (Oryctolagus cuniculus [10]): 0%
Ki [28]: 205 µM
SMILES: CCC(=O)NC[C@@H](OP(=O)(O)O)[C@H]1O[C@@H](n2cnc3c(N)ncnc32)[C@H](O)[C@@H]1O

Km (Oryctolagus cuniculus [13]): 670 µM
Rf [2]: 0.56
Rf [6]: 0.34
Rf [8]: 0.41
Activity (Oryctolagus cuniculus [4]): 0.07%
Ki [29]: 105 µM
SMILES: CC(=O)O[C@@H]1[C@H](OC(C)=O)[C@@H](COP(=O)(O)O)O[C@H]1n1cnc2c(N)ncnc21

Km (Oryctolagus cuniculus [13]): 130 µM
Rf [2]: 0.59
Rf [30]: 0.34
Rf [6]: 0.4
Rf [7]: 0.3
Activity (Oryctolagus cuniculus [4]): 0.5%
Ki [31]: 260 µM
SMILES: CC1(C)O[C@@H]2[C@H](O1)[C@@H](COP(=O)(O)O)O[C@H]2n1cnc2c(N)ncnc21

Activity (Oryctolagus cuniculus [4]): > 0%
Ki [32]: 18 µM
SMILES: CC(=O)NC[C@H](OP(=O)(O)O)[C@H]1O[C@@H](n2cnc3c(N)ncnc32)[C@H](O)[C@@H]1O

The next lines start with the compound.

SMILES: CCC(=O)NC[C@H](OP(=O)(O)O)[C@H]1O[C@@H](n2cnc3c(N)ncnc32)[C@H](O)[C@@H]1O
Ki [1]: 42 µM

SMILES: CC(=O)OC(C[C@H]1O[C@@H](n2cnc3c(N)ncnc32)[C@@H]2OC(C)(C)O[C@@H]21)P(=O)(O)O (stereo partly drawn)
Rf [2]: 0.65
Rf [6]: 0.5
Rf [7]: 0.39
Rf [8]: 0.49

SMILES: N#CC(C[C@H]1O[C@@H](n2cnc3c(N)ncnc32)[C@H](O)[C@@H]1O)P(=O)(O)O (stereo partly drawn)
Rf [2]: 0.27
Rf [3]: 0.71

SMILES: CCOC(=O)NCC(C[C@H]1O[C@@H](n2cnc3c(N)ncnc32)[C@H](O)[C@@H]1O)P(=O)(O)O (stereo partly drawn)
Rf [2]: 0.41
Rf [3]: 0.78
Activity (Oryctolagus cuniculus [4]): 0%
Ki [9]: 16 µM

SMILES: CC(=O)OC(C[C@H]1O[C@@H](n2cnc3c(N)ncnc32)[C@H](O)[C@@H]1O)P(=O)(O)O (stereo partly drawn)
Km (Oryctolagus cuniculus [13]): 120 µM
Rf [2]: 0.31
Rf [6]: 0.18
Rf [7]: 0.17
Rf [8]: 0.27
Activity (Oryctolagus cuniculus [4]): 7.8%
Ki [14]: 330 µM
Stability [15]: 16 h

SMILES: CCCOC(=O)NCC(C[C@H]1O[C@@H](n2cnc3c(N)ncnc32)[C@H](O)[C@@H]1O)P(=O)(O)O (stereo partly drawn)
Rf [2]: 0.55
Rf [3]: 0.81
Activity (Oryctolagus cuniculus [4]): 0%
Ki [16]: 14 µM

SMILES: CC(=O)NCC(C[C@H]1O[C@@H](n2cnc3c(N)ncnc32)[C@H](O)[C@@H]1O)P(=O)(O)O (stereo partly drawn)
Km (Oryctolagus cuniculus [13]): 80 µM
Rf [2]: 0.29
Rf [3]: 0.73
Activity (Oryctolagus cuniculus [4]): 0.61%
Ki [17]: 20 µM
Stability [18]: Stable
Stability [19]: Stable
Stability [20]: Stable
Stability [21]: Stable
Stability [22]: Stable
Stability [23]: Stable
Stability [24]: Stable
Stability [25]: Stable
Stability [26]: Stable
Stability [27]: Stable

SMILES: NCC(C[C@H]1O[C@@H](n2cnc3c(N)ncnc32)[C@H](O)[C@@H]1O)P(=O)(O)O (stereo partly drawn)
Km (Oryctolagus cuniculus [13]): 140 µM
Rf [2]: 0.21
Rf [3]: 0.49
Activity (Oryctolagus cuniculus [4]): 0.65%

SMILES: Nc1ncnc2c1ncn2[C@@H]1O[C@H](COP(=O)(O)O)[C@@H](O)[C@H]1O
Km (Oryctolagus cuniculus [13]): 600 µM
Vmax (Oryctolagus cuniculus [13]): 294 µmol/min
Activity (Oryctolagus cuniculus [4]): 100%

SMILES: CCC(=O)NCC(C[C@H]1O[C@@H](n2cnc3c(N)ncnc32)[C@H](O)[C@@H]1O)P(=O)(O)O (stereo partly drawn)
Rf [2]: 0.39
Rf [3]: 0.83
Activity (Oryctolagus cuniculus [4]): 0%
Ki [33]: 17 µM
Stability [18]: Stable
Stability [19]: Stable
Stability [20]: Stable
Stability [21]: Stable
Stability [22]: Stable
Stability [23]: Stable
Stability [24]: Stable
Stability [25]: Stable
Stability [26]: Stable
Stability [27]: Stable
